One data set relates to MT4. In words: Cytotoxicity against human MT4 cells assessed as reduction in cell viability incubated for 2 days by CytoTox-Glo cytotoxicity assay. In kind it is cell-based. As to conditions: mt4, 48 h, time 2 day. The essentials:
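Mock-infected MT-4 cells cultured 2 days with a range of compound concentrations. Viability measured by CytoTox-Glo, following the kit protocol, as percent viable cells. CC50 is the concentration giving a 50% reduction in cell viability.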

Data set [1] relates to Human immunodeficiency virus 1. In words: Antiviral activity against HIV-1 NL4-3 infected in human MT4 cells assessed as reduction in p24 gag protein incubated for 4 days by ELISA. As to conditions: Human immunodeficiency virus 1, NL4-3, MT4, 96 h. The class given is functional, organism-based. Summed up:
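MT-4 cells infected with HIV-1 NL4-3 at MOI 0.01, serial compound concentrations, in 96-well format. Supernatant p24 antigen measured by capture ELISA on day 4 post-infection. IC50 is the concentration that inhibits NL4-3 replication by 50%. Bevirimat run in parallel as the reference.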

For `C=C(C)[C@@H]1CC[C@]2(C(=O)N3CCN(C(=O)/C=C/c4ccc(OCOC)c(OCOC)c4)CC3)CC[C@]3(C)[C@H](CC[C@@H]4[C@@]5(C)CC[C@H](OC(=O)CC(C)(C)C(=O)O)C(C)(C)[C@@H]5CC[C@]43C)[C@@H]12`, the cytotoxic concentration (CC50) in the data set on MT4 is more than 2 µM. Same read-out and setting: in the case of `C=C(C)[C@@H]1CC[C@]2(C(=O)N3CCN(C(=O)/C=C/c4ccc(OC)c(OC)c4)CC3)CC[C@]3(C)[C@H](CC[C@@H]4[C@@]5(C)CC[C@H](OC(=O)CC(C)(C)C(=O)O)C(C)(C)[C@@H]5CC[C@]43C)[C@@H]12` it was more than 2 µM; in that of `C=C(C)[C@@H]1CC[C@]2(C(=O)N3CCN(CCCCC(=O)N4CCN(C(=O)/C=C/c5ccc6c(c5)OCO6)CC4)CC3)CC[C@]3(C)[C@H](CC[C@@H]4[C@@]5(C)CC[C@H](OC(=O)CC(C)(C)C(=O)O)C(C)(C)[C@@H]5CC[C@]43C)[C@@H]12`, more than 2 µM.

Regarding `C=C(C)[C@@H]1CC[C@]2(C(=O)N3CCN(C(=O)/C=C/c4ccc(OCCCCCCCC)c(OC)c4)CC3)CC[C@]3(C)[C@H](CC[C@@H]4[C@@]5(C)CC[C@H](OC(=O)CC(C)(C)C(=O)O)C(C)(C)[C@@H]5CC[C@]43C)[C@@H]12`, the IC50 in data set [1] (read-out: IC50) was more than 1 µM.

In the case of `C=C(C)[C@@H]1CC[C@]2(C(=O)N3CCN(C(=O)/C=C/c4ccc(O)c(OCCCCCCCC)c4)CC3)CC[C@]3(C)[C@H](CC[C@@H]4[C@@]5(C)CC[C@H](OC(=O)CC(C)(C)C(=O)O)C(C)(C)[C@@H]5CC[C@]43C)[C@@H]12`, the IC50 in data set [1] (read-out: IC50) is more than 1 µM. In the case of `C=C(C)[C@@H]1CC[C@]2(C(=O)N3CCN(C(=O)/C=C/c4cccc(C(F)(F)F)c4)CC3)CC[C@]3(C)[C@H](CC[C@@H]4[C@@]5(C)CC[C@H](OC(=O)CC(C)(C)C(=O)O)C(C)(C)[C@@H]5CC[C@]43C)[C@@H]12`, the IC50 in data set [1] (read-out: IC50) was 0.56 µM; in data set [1] (read-out: pIC50 (converted)), 0.562 µM. In addition, in the data set with MT4, the CC50 is more than 2 µM.

In the case of `C=C(C)[C@@H]1CC[C@]2(C(=O)N3CCN(C(=O)/C=C/c4cc(OC)c(OC)c(OC)c4)CC3)CC[C@]3(C)[C@H](CC[C@@H]4[C@@]5(C)CC[C@H](OC(=O)CC(C)(C)C(=O)O)C(C)(C)[C@@H]5CC[C@]43C)[C@@H]12`, the IC50 in data set [1] (read-out: IC50) was 0.041 µM; in data set [1] (read-out: pIC50 (converted)) it was 0.0407 µM. In addition, the half-maximal cytotoxic concentration (CC50) with MT4 was more than 2 µM. In the case of `C=C(C)[C@@H]1CC[C@]2(C(=O)N3CCN(C(=O)/C=C/c4ccc(N(C)C)cc4)CC3)CC[C@]3(C)[C@H](CC[C@@H]4[C@@]5(C)CC[C@H](OC(=O)CC(C)(C)C(=O)O)C(C)(C)[C@@H]5CC[C@]43C)[C@@H]12`, the IC50 in data set [1] (read-out: IC50) is 0.027 µM; in data set [1] (read-out: pIC50 (converted)), 0.0269 µM. Besides, the CC50 in the data set with MT4 was more than 2 µM. `C=C(C)[C@@H]1CC[C@]2(C(=O)CC(=O)CC(C)(C)C(=O)O)CC[C@]3(C)[C@H](CC[C@@H]4[C@@]5(C)CC[C@H](OC(=O)/C=C/c6ccc(OCOC)c(OCOC)c6)C(C)(C)[C@@H]5CC[C@]43C)[C@@H]12`: the IC50 in data set [1] (read-out: IC50) was more than 1 µM. On to `C=C(C)[C@@H]1CC[C@]2(C(=O)N3CCN(C(=O)/C=C/c4ccc(OCOC)c(OCCCCCCCC)c4)CC3)CC[C@]3(C)[C@H](CC[C@@H]4[C@@]5(C)CC[C@H](OC(=O)CC(C)(C)C(=O)O)C(C)(C)[C@@H]5CC[C@]43C)[C@@H]12`, for which the IC50 in data set [1] (read-out: IC50) is more than 1 µM. Same read-out and setting: next, `C=C(C)[C@@H]1CC[C@]2(C(=O)O)CC[C@]3(C)[C@H](CC[C@@H]4[C@@]5(C)CC[C@H](OC(=O)/C=C/c6ccc7c(c6)OCO7)C(C)(C)[C@@H]5CC[C@]43C)[C@@H]12`: more than 1 µM; `C=C(C)[C@@H]1CC[C@]2(CN3CCN(C(=O)/C=C/c4ccc5c(c4)OCO5)CC3)CC[C@]3(C)[C@H](CC[C@@H]4[C@@]5(C)CC[C@H](OC(=O)CC(C)(C)C(=O)O)C(C)(C)[C@@H]5CC[C@]43C)[C@@H]12`: more than 1 µM. For the molecule `C=C(C)[C@@H]1CC[C@]2(C(=O)N3CCN(C(=O)/C=C/c4ccccc4OC)CC3)CC[C@]3(C)[C@H](CC[C@@H]4[C@@]5(C)CC[C@H](OC(=O)CC(C)(C)C(=O)O)C(C)(C)[C@@H]5CC[C@]43C)[C@@H]12`, the IC50 in data set [1] (read-out: IC50) and in data set [1] (read-out: pIC50 (converted)) was 0.17 µM throughout. For the same molecule, in the data set with MT4, the CC50 was more than 2 µM. Regarding `C=C(C)[C@@H]1CC[C@]2(C(=O)CC(=O)CC(C)(C)C(=O)O)CC[C@]3(C)[C@H](CC[C@@H]4[C@@]5(C)CC[C@H](OC(=O)/C=C/N6CCN(C(=O)OC(C)(C)C)CC6)C(C)(C)[C@@H]5CC[C@]43C)[C@@H]12`, in data set [1] (read-out: IC50), the IC50 was more than 1 µM. As to `C=C(C)[C@@H]1CC[C@]2(C(=O)N3CCN(C(=O)/C=C/c4ccc(Cl)cc4)CC3)CC[C@]3(C)[C@H](CC[C@@H]4[C@@]5(C)CC[C@H](OC(=O)CC(C)(C)C(=O)O)C(C)(C)[C@@H]5CC[C@]43C)[C@@H]12`, the IC50 in data set [1] (read-out: IC50) was 0.36 µM; in data set [1] (read-out: pIC50 (converted)) it was 0.363 µM. The CC50 in the data set on MT4 was more than 2 µM. With `C=C(C)[C@@H]1CC[C@]2(C(=O)N3CCN(C(=O)/C=C/c4ccc(OCCCCCCCC)c(OCCCCCCCC)c4)CC3)CC[C@]3(C)[C@H](CC[C@@H]4[C@@]5(C)CC[C@H](OC(=O)CC(C)(C)C(=O)O)C(C)(C)[C@@H]5CC[C@]43C)[C@@H]12`, the IC50 in data set [1] (read-out: IC50) is more than 1 µM. For the molecule `C=C(C)[C@@H]1CC[C@]2(C(=O)O)CC[C@]3(C)[C@H](CC[C@@H]4[C@@]5(C)CC[C@H](OC(=O)/C=C/c6ccc(OCOC)c(OCOC)c6)C(C)(C)[C@@H]5CC[C@]43C)[C@@H]12`, in data set [1] (read-out: IC50), the IC50 is more than 1 µM.

Consider `C=C(C)[C@@H]1CC[C@]2(C(=O)OCCCCCCCCN3CCN(C(=O)/C=C/c4ccc5c(c4)OCO5)CC3)CC[C@]3(C)[C@H](CC[C@@H]4[C@@]5(C)CC[C@H](OC(=O)CC(C)(C)C(=O)O)C(C)(C)[C@@H]5CC[C@]43C)[C@@H]12`, for which, in data set [1] (read-out: IC50), the IC50 was more than 1 µM. Regarding `C=C(C)[C@@H]1CC[C@]2(C(=O)N3CCN(C(=O)/C=C/c4ccc(OC)cc4)CC3)CC[C@]3(C)[C@H](CC[C@@H]4[C@@]5(C)CC[C@H](OC(=O)CC(C)(C)C(=O)O)C(C)(C)[C@@H]5CC[C@]43C)[C@@H]12`, the IC50 was 0.076 µM in data set [1] (read-out: IC50) and 0.0759 µM in data set [1] (read-out: pIC50 (converted)). The cytotoxic concentration (CC50) in the data set with MT4 is more than 2 µM. For `C=C(C)[C@@H]1CC[C@]2(C(=O)N3CCN(C(=O)/C=C/c4ccc([N+](=O)[O-])cc4)CC3)CC[C@]3(C)[C@H](CC[C@@H]4[C@@]5(C)CC[C@H](OC(=O)CC(C)(C)C(=O)O)C(C)(C)[C@@H]5CC[C@]43C)[C@@H]12`, in that order: 0.11 µM, 0.11 µM and more than 2 µM.

Turning to `C=C(C)[C@@H]1CC[C@]2(C(=O)N3CCN(C(=O)CC(C)(C)C(=O)O)CC3)CC[C@]3(C)[C@H](CC[C@@H]4[C@@]5(C)CC[C@H](OC(=O)/C=C/c6ccc7c(c6)OCO7)C(C)(C)[C@@H]5CC[C@]43C)[C@@H]12`, the IC50 in data set [1] (read-out: IC50) is more than 1 µM. Consider `C=C(C)[C@@H]1CC[C@]2(C(=O)N3CCN(C(=O)/C=C/c4ccc(OCc5cccc(Cl)c5)c(OC)c4)CC3)CC[C@]3(C)[C@H](CC[C@@H]4[C@@]5(C)CC[C@H](OC(=O)CC(C)(C)C(=O)O)C(C)(C)[C@@H]5CC[C@]43C)[C@@H]12`, for which, in data set [1] (read-out: IC50), the IC50 is more than 1 µM.

Turning to `C=C(C)[C@@H]1CC[C@]2(C(=O)CC(C)=O)CC[C@]3(C)[C@H](CC[C@@H]4[C@@]5(C)CC[C@H](OC(=O)/C=C/N6CCN(C(=O)OC(C)(C)C)CC6)C(C)(C)[C@@H]5CC[C@]43C)[C@@H]12`, in data set [1] (read-out: IC50), the IC50 is more than 1 µM. For the molecule `C=C(C)[C@@H]1CC[C@]2(C(=O)N3CCN(C(=O)/C=C/c4ccc(OC)c(Cl)c4)CC3)CC[C@]3(C)[C@H](CC[C@@H]4[C@@]5(C)CC[C@H](OC(=O)CC(C)(C)C(=O)O)C(C)(C)[C@@H]5CC[C@]43C)[C@@H]12`, the IC50 in data set [1] (read-out: IC50) was 0.13 µM; in data set [1] (read-out: pIC50 (converted)) it was 0.129 µM. The half-maximal cytotoxic concentration (CC50) in the data set on MT4 was more than 2 µM.

Regarding `C=C(C)[C@@H]1CC[C@]2(C(=O)N3CCN(C(=O)CC(C)(C)C(=O)O)CC3)CC[C@]3(C)[C@H](CC[C@@H]4[C@@]5(C)CC[C@H](Oc6ccc7c(c6)OCO7)C(C)(C)[C@@H]5CC[C@]43C)[C@@H]12`, in data set [1] (read-out: IC50), the IC50 is more than 1 µM. `C=C(C)[C@@H]1CC[C@]2(C(=O)N3CCN(C(=O)/C=C/c4cccc(OC)c4)CC3)CC[C@]3(C)[C@H](CC[C@@H]4[C@@]5(C)CC[C@H](OC(=O)CC(C)(C)C(=O)O)C(C)(C)[C@@H]5CC[C@]43C)[C@@H]12`: the IC50 in data set [1] (read-out: IC50) is 0.15 µM; in data set [1] (read-out: pIC50 (converted)), 0.151 µM. Besides, the CC50 in the data set with MT4 was more than 2 µM. For the molecule `C=C(C)[C@@H]1CC[C@]2(C(=O)N3CCN(C(=O)CC(C)(C)C(=O)O)CC3)CC[C@]3(C)[C@H](CC[C@@H]4[C@@]5(C)CC[C@H](O)C(C)(C)[C@@H]5CC[C@]43C)[C@@H]12`, the IC50 in data set [1] (read-out: IC50) is more than 1 µM.

As for `C=C(C)[C@@H]1CC[C@]2(C(=O)N3CCN(C(=O)/C=C/c4cccc(OCc5cccc([N+](=O)[O-])c5)c4)CC3)CC[C@]3(C)[C@H](CC[C@@H]4[C@@]5(C)CC[C@H](OC(=O)CC(C)(C)C(=O)O)C(C)(C)[C@@H]5CC[C@]43C)[C@@H]12`, the IC50 in data set [1] (read-out: IC50) is 0.58 µM; in data set [1] (read-out: pIC50 (converted)) it was 0.575 µM. Also, the CC50 with MT4 was more than 2 µM. Take `C=C(C)[C@@H]1CC[C@]2(C(=O)OCCCOC(=O)/C=C/c3ccc(N(C)C)cc3)CC[C@]3(C)[C@H](CC[C@@H]4[C@@]5(C)CC[C@H](OC(=O)CC(C)(C)C(=O)O)C(C)(C)[C@@H]5CC[C@]43C)[C@@H]12`: in data set [1] (read-out: IC50), the IC50 is more than 1 µM. For the molecule `C=C(C)[C@@H]1CC[C@]2(C(=O)O)CC[C@]3(C)[C@H](CC[C@@H]4[C@@]5(C)CC[C@H](OC(=O)CC(C)(C)C(=O)O)C(C)(C)[C@@H]5CC[C@]43C)[C@@H]12` [BEVIRIMAT], the CC50 in the data set with MT4 is more than 2 µM.

A word on the CC50: it is the concentration at which the toxic effect on the cells reaches its halfway point.

The record behind these values is ChEMBL document CHEMBL4732243, “Design, synthesis, and structure activity relationship analysis of new betulinic acid derivatives as potent HIV inhibitors” (Eur J Med Chem, 2021).
